CHOP inh – inhibitors of CHOP promoter induction, primary screen, cell-based, unfolded protein response, luciferase reporter. CHO-K1 CHOP-promoter luciferase, tunicamycin-induced, 15-18 h. inhibition, % at 10 µM. actives 3.8% (n = 220,000). AID 2732, 2010;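 active = compounds that reduced the stress-induced luciferase reporter signal by more than about 70% of percent inhibition, limit read from the data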;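 note: 0% = tunicamycin plus vehicle and 100% = wells without tunicamycin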
Jurkat NFkB inh – inhibitors of induced NF-kB luciferase reporter, primary screen, TCR NF-kB activation inhibitor project, cell-based, luminescence, uHTS | Jurkat, PMA/ionomycin-induced NF-kB luciferase reporter | inhibition, % at 4 µM | actives 0.53% (n = 330,000) | AID 435003, 2010; in the data active = inhibition above about 50%
XBP1 UPR activ – activators of adaptive XBP1 UPR arm, primary screen, cell-based, CHO-XBP1 luciferase reporter, luminescence, uHTS; IRE1-XBP1 UPR activation; percent of tunicamycin response, DMSO as zero; activation, % at 20 µM; actives 0.33% (n = 330,000);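 active = versus positive control, 20 µM dose yields 30% or more activation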;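 note: 100% = tunicamycin at 10 µg/mL and 0% = DMSO only wells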
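incubation = overnight seeding at 37 °C, 6 h compound treatment at 37 °C | assay system = CHO-XBP1 cells stably carrying IRE1-XBP1-driven luciferase reporter | input = 1000 cells per well | detection = luciferase luminescence | dosing = single point, 20 µM final compound, 1% DMSO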
697 NFkB inh – inhibitors of PMA/ionomycin-induced NF-kB reporter, 697 cells, primary screen, B-cell NF-kB inhibitor project, cell-based, luminescence, uHTS | actives 0.33% (n = 330,000) | inhibition, % at 4 µM | 697 B-cell NF-kB luciferase reporter, 16 h | AID 435022, 2010; in the data active = inhibition above about 35%
CHOP UPR activ – activators of apoptotic CHOP UPR arm, primary screen, cell-based, CHO-CHOP luciferase reporter, luminescence, uHTS; UPR activation; percent of tunicamycin response over DMSO baseline; activation, % at 10 µM; actives 0.34% (n = 330,000); AID 449763, 2010;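 active = at 10 µM dose, activation of 40% or more, normalized to positive control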;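 note: 100% = tunicamycin at 10 µg/mL and 0% = DMSO alone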
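Material: CHO-CHOP cells, stable luciferase reporter of PERK-eIF2a-CHOP signalling; quantity: 500 reporter cells seeded per well; buffer or medium: F12 medium containing 10% fetal bovine serum; compound: one dose, 10 µM in 0.5% DMSO; incubation: 6 h compound treatment, 37 °C; measured by: Steady-Glo luciferase luminescence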
697 NFkB conf – PMA/ionomycin-induced NF-kB reporter inhibitors, 697 retest, confirmation, B-cell NF-kB inhibitor project, cell-based, luminescence, single concentration; 697 B-cell NF-kB luciferase, 16 h; shares compounds with 697 NFkB inh; actives 35% (n = 2,000); inhibition, % at 4 µM; in the data active = inhibition mostly above about 28%, no sharp cut-off; inactive = mostly below about 22%
The depositor's hits bear a star. Many of the other results were omitted from the sample, so hits are more common in it than they were.

Results for CCN(CC)S(=O)(=O)c1cccc(NC(=O)c2ccc(Sc3nncn3C)c([N+](=O)[O-])c2)c1 ?
CHOP inh: 10; Jurkat NFkB inh: 9; XBP1 UPR activ: -2; 697 NFkB inh: 37*; CHOP UPR activ: -1; 697 NFkB conf: 12

What do the screens show for `O=C(CSCCO)Nc1ccc(C23CC4CC(CC(C4)C2)C3)cc1`?
CHOP inh: 42; Jurkat NFkB inh: -43; XBP1 UPR activ: 4; 697 NFkB inh: 57*; CHOP UPR activ: 6; 697 NFkB conf: 66*

How did Cn1c2ccccc2c2cnn(CC(=O)Nc3ccccc3Br)c(=O)c21 do in these assays?
CHOP inh: 37; Jurkat NFkB inh: 9; XBP1 UPR activ: 1; 697 NFkB inh: 2; CHOP UPR activ: 1

Results for NS(=O)(=O)c1ccc(CCNC(=O)c2cc3ccccc3s2)cc1 ?
Jurkat NFkB inh: -77; XBP1 UPR activ: 0; 697 NFkB inh: -36; CHOP UPR activ: 0

How did COc1cc2c(cc1OC)-c1cc(Nc3ccccc3Br)nc(=O)n1CC2 do in these assays?
Jurkat NFkB inh: 3; XBP1 UPR activ: 8; 697 NFkB inh: 35*; CHOP UPR activ: 2; 697 NFkB conf: 10

How did C[C@@H](OC(=O)c1[nH]cnc1C(=O)NCc1ccc(CNC(=O)OC(C)(C)C)cc1)c1ccccc1 do in these assays?
Jurkat NFkB inh: 4; XBP1 UPR activ: 2; 697 NFkB inh: -34; CHOP UPR activ: 2

Results for CCN(CC)c1ccc(/C=C2/C(=O)ON=C2C)cc1 ?
CHOP inh: -3; Jurkat NFkB inh: 14; XBP1 UPR activ: 3; 697 NFkB inh: 40*; CHOP UPR activ: 5; 697 NFkB conf: 36*

What do the screens show for `Cc1cc(C)cc(NC(=O)c2nnn(Cc3cc(C)ccc3C)c2N)c1`?
CHOP inh: 93*; Jurkat NFkB inh: -8; XBP1 UPR activ: 0; 697 NFkB inh: 38*; CHOP UPR activ: 1; 697 NFkB conf: 29*

Results for O=c1c2ccccc2sc2ccc(C#CC3(O)CCCCC3)cc12 ?
Jurkat NFkB inh: 44; XBP1 UPR activ: -8; 697 NFkB inh: 40*; CHOP UPR activ: -10; 697 NFkB conf: 16

What do the screens show for `COc1cc(C)nc(N2CCCC(C(=O)Nc3ccccc3Br)C2)n1` (configuration not stated)?
CHOP inh: 6; Jurkat NFkB inh: -2; XBP1 UPR activ: 1; 697 NFkB inh: -33; CHOP UPR activ: 0

How did COc1ccc([N+](=O)[O-])c(S(=O)(=O)c2ccc(Cl)cc2)n1 do in these assays?
CHOP inh: 24; Jurkat NFkB inh: 13; XBP1 UPR activ: -9; 697 NFkB inh: 17; CHOP UPR activ: -5

What do the screens show for `c1ccc(-c2nnc3ccc(N4CCCC4)nn23)cc1`?
CHOP inh: -7; Jurkat NFkB inh: 10; XBP1 UPR activ: 4; 697 NFkB inh: 6; CHOP UPR activ: 0

What do the screens show for `COc1ccc(C)cc1NC(=O)C/C(C)=N/NC(=O)Cc1cccc2ccccc12`?
Jurkat NFkB inh: -12; XBP1 UPR activ: -5; 697 NFkB inh: 6; CHOP UPR activ: 2

How did Cc1nc(SC(C)C(=O)NCC2CCCO2)c2cc(-c3ccccc3)sc2n1 (configuration not stated) do in these assays?
Jurkat NFkB inh: -67; XBP1 UPR activ: 0; 697 NFkB inh: inactive; CHOP UPR activ: 1; 697 NFkB conf: inactive

Results for CCCS(=O)(=O)Nc1cccc(-c2ccc3nnc(C)n3n2)c1 ?
CHOP inh: -16; Jurkat NFkB inh: 9; XBP1 UPR activ: 1; 697 NFkB inh: 39*; CHOP UPR activ: 5; 697 NFkB conf: 39*

Results for Cc1ccc2c(c1)C(=O)C(=O)N2Cc1ccc(F)cc1 ?
Jurkat NFkB inh: 11; XBP1 UPR activ: 7; 697 NFkB inh: 19; CHOP UPR activ: 1

How did CC(=O)Nc1cccc(NC(=O)c2cc(-c3cccnc3)nc3ccc(Br)cc23)c1 do in these assays?
CHOP inh: -3; Jurkat NFkB inh: 10; XBP1 UPR activ: -2; 697 NFkB inh: 41*; CHOP UPR activ: 4; 697 NFkB conf: 16

What do the screens show for `CCC(c1nnc(SCC(=O)NC2CCCCC2)n1Cc1ccccc1)N(C)C` (configuration not stated)?
Jurkat NFkB inh: 4; XBP1 UPR activ: -2; 697 NFkB inh: 39*; CHOP UPR activ: 0; 697 NFkB conf: 2

How did CC(C)COc1ccc(-c2nnc(-c3ccco3)o2)cc1 do in these assays?
CHOP inh: 78*; Jurkat NFkB inh: -132; XBP1 UPR activ: -2; 697 NFkB inh: -263; CHOP UPR activ: -1; 697 NFkB conf: -139

How did CCCCNCCCOc1ccc(C)cc1Br do in these assays?
CHOP inh: 21; Jurkat NFkB inh: 15; XBP1 UPR activ: 3; 697 NFkB inh: -6; CHOP UPR activ: -1

Results for O=C1c2ccccc2C(=O)C1c1ccccn1 ?
CHOP inh: 27; Jurkat NFkB inh: -78; XBP1 UPR activ: 0; 697 NFkB inh: -91; CHOP UPR activ: 2

What do the screens show for `CCOc1ccc(C2=NNC(c3cccs3)=Nc3ccc(OCC)cc32)cc1`?
CHOP inh: 27; Jurkat NFkB inh: 5; XBP1 UPR activ: -4; 697 NFkB inh: 5; CHOP UPR activ: 1

Results for CCN(CC(N)=O)S(=O)(=O)c1ccc(F)cc1 ?
CHOP inh: 10; Jurkat NFkB inh: -1; XBP1 UPR activ: -3; 697 NFkB inh: 42*; CHOP UPR activ: 0; 697 NFkB conf: -7

How did Cc1nnsc1C(=O)NC1CCCCC1 do in these assays?
CHOP inh: 1; Jurkat NFkB inh: -4; XBP1 UPR activ: 2; 697 NFkB inh: -1; CHOP UPR activ: 0

What do the screens show for `C#CCOc1ccc(C2C3=C(CCCC3=O)N(CC(=O)O)C3=C2C(=O)CCC3)cc1Br`?
Jurkat NFkB inh: -18; XBP1 UPR activ: -7; 697 NFkB inh: -1; CHOP UPR activ: 3

How did Cc1ccc(Cl)cc1N1CCN(C(=O)c2ccc(NS(=O)(=O)c3c(C)noc3C)cc2)CC1 do in these assays?
CHOP inh: 51; Jurkat NFkB inh: -10; XBP1 UPR activ: -1; 697 NFkB inh: -25; CHOP UPR activ: 3

Results for O=C(Nc1ccc2nc3ccccc3nc2c1)c1ccccc1 ?
CHOP inh: 18
